Results taken from ChEMBL document CHEMBL3774321, “Systematic diversification of benzylidene heterocycles yields novel inhibitor scaffolds selective for Dyrk1A, Clk1 and CK2” (Eur J Med Chem, 2016).
The source made the active and inactive calls. The rule behind the calls is not given here.

Experiments:
[1] = biological target: T1, Serine/threonine-protein kinase haspin (Homo sapiens) (UniProt Q8TF76); test: Inhibition of Haspin (unknown origin) at 5 uM relative to control
T1 sequence (whole entry): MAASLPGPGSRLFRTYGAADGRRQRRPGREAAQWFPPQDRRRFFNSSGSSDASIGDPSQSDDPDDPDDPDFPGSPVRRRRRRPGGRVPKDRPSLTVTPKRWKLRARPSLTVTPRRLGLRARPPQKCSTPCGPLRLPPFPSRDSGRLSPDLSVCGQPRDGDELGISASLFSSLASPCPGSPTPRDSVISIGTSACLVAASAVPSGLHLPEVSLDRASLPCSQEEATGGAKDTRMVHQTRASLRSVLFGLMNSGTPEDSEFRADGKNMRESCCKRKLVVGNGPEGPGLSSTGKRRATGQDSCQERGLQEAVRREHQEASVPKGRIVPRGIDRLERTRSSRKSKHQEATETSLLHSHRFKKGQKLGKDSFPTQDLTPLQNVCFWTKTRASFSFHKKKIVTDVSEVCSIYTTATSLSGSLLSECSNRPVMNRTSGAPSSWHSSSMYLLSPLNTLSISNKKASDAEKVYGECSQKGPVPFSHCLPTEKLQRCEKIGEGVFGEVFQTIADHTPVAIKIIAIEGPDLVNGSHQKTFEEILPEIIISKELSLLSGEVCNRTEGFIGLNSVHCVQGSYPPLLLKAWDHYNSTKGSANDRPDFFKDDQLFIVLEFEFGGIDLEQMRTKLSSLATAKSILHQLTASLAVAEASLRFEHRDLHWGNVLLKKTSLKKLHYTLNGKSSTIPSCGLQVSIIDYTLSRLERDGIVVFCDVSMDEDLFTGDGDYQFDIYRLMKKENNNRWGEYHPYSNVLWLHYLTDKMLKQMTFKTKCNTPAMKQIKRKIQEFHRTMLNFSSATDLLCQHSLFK

[2] = biological target: T2, Phosphatidylinositol 4,5-bisphosphate 3-kinase catalytic subunit delta isoform (Homo sapiens) (UniProt O00329); test: Inhibition of PI3K p110delta (unknown origin) at 5 uM relative to control
T2 sequence (whole entry): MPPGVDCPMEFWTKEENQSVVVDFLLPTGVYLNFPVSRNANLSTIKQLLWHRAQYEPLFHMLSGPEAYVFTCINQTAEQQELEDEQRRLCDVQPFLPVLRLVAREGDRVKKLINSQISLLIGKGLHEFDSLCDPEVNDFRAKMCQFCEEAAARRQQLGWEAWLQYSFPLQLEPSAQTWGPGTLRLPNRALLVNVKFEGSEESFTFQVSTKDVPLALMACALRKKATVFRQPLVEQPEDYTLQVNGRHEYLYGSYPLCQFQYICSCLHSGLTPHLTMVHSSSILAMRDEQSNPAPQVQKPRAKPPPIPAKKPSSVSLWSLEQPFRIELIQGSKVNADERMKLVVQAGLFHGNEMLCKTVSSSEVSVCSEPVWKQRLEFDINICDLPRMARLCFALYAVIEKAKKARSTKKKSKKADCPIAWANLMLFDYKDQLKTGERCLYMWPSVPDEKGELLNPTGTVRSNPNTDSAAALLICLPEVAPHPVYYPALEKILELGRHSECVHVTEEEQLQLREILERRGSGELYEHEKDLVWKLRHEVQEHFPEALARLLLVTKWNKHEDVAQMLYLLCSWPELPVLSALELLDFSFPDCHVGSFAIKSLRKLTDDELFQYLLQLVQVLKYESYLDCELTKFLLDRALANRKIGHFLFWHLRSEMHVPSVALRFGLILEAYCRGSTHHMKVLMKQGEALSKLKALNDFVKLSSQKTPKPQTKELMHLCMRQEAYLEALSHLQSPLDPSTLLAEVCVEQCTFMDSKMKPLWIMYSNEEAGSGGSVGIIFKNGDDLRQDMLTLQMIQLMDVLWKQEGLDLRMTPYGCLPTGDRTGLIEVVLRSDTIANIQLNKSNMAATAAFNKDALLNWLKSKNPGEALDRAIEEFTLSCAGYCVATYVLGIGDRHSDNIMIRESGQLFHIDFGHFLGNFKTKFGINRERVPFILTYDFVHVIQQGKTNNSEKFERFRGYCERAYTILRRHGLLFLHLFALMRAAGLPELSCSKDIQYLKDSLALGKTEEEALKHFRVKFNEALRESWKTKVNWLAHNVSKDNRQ

[3] = biological target: T3, Phosphatidylinositol 4,5-bisphosphate 3-kinase catalytic subunit gamma isoform (Homo sapiens, UniProt P48736); test: Inhibition of PI3K p110gamma (unknown origin) at 5 uM relative to control
Target sequence in this assay (P48736 whole entry, looked up, canonical isoform): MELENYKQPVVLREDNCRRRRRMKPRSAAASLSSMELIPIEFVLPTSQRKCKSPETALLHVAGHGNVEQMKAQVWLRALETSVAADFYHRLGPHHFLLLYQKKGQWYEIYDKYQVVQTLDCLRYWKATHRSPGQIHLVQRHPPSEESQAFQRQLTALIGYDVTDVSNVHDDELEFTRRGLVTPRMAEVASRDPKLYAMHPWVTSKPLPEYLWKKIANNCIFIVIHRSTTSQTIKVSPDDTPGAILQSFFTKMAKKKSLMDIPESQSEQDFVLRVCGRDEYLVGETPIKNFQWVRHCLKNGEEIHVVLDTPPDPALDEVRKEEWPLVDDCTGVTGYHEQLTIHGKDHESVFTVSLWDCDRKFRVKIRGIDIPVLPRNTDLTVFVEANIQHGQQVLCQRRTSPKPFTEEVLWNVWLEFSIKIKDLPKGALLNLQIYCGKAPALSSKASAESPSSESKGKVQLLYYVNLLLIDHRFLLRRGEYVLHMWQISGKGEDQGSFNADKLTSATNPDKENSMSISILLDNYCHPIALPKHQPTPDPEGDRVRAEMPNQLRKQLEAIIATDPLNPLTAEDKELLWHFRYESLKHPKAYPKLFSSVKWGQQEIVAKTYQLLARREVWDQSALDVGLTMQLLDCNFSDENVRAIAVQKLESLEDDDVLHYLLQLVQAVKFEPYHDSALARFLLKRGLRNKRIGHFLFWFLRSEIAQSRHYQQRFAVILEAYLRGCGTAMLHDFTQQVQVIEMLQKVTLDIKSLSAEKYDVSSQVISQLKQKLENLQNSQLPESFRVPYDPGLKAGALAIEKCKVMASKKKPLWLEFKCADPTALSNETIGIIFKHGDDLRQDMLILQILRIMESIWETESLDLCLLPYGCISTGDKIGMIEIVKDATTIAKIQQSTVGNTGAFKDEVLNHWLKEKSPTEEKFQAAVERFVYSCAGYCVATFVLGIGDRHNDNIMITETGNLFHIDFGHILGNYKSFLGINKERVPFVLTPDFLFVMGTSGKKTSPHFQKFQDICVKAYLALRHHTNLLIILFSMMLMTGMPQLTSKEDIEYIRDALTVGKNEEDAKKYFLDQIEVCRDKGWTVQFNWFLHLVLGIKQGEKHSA

[4] = biological target: Myosin light chain kinase 2, skeletal/cardiac muscle (Homo sapiens, UniProt Q9H1R3); test: Inhibition of full length recombinant human N-terminal GST-tagged MLCK expressed in baculovirus expression system at 1 uM by lantha screen kinase binding assay relative to control
Procedure, shortened: (§1)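 Binding-displacement format: the compound competes with an Alexa Fluor-conjugated tracer for binding to the kinase ATP site, rather than a peptide phosphorylation read-out.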

[5] = biological target: cAMP-dependent protein kinase catalytic subunit alpha (Homo sapiens) (UniProt P17612); test: Inhibition of recombinant human His-tagged PRKACA expressed in Escherichia coli at 1 uM by lantha screen kinase binding assay relative to control; procedure, shortened: as §1
[6] = biological target: Casein kinase I isoform epsilon (Homo sapiens) (UniProt P49674); test: Inhibition of full length recombinant human His-tagged CSNK1E expressed in baculovirus expression system at 1 uM by lantha screen kinase binding assay relative to control
[7] = biological target: T1, Serine/threonine-protein kinase haspin (Homo sapiens); test: Inhibition of Haspin (unknown origin) at 1 uM relative to control
Procedure, shortened: (§2)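 Single-point screen at 1 μM compound. Percent inhibition is the mean of two separate measurements, each run in duplicate.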

[8] = biological target: Phosphatidylinositol 4-phosphate 3-kinase C2 domain-containing subunit beta (Homo sapiens) (UniProt O00750); test: Inhibition of PI3K-C2beta (unknown origin) at 1 uM relative to control; procedure, shortened: as §2
[9] = biological target: Phosphatidylinositol 4,5-bisphosphate 3-kinase catalytic subunit alpha isoform (Homo sapiens, UniProt P42336); test: Inhibition of PI3K p110alpha (unknown origin) at 1 uM relative to control; procedure, shortened: as §2
[10] = biological target: T3, Phosphatidylinositol 4,5-bisphosphate 3-kinase catalytic subunit gamma isoform; test: Inhibition of PI3K p110gamma (unknown origin)
Target sequence in this assay (P48736 whole entry, canonical isoform): as the sequence (P48736 whole entry, looked up, canonical isoform) above

[11] = biological target: Dual specificity protein kinase CLK2 (Homo sapiens) (UniProt P49760); test: Inhibition of recombinant human GST-tagged CLK2 expressed in baculovirus expression system at 1 uM by lantha screen kinase binding assay relative to control; procedure, shortened: as §1
[12] = biological target: Homeodomain-interacting protein kinase 1 (Homo sapiens) (UniProt Q86Z02); test: Inhibition of recombinant human N-terminal GST-tagged HIPK1 expressed in baculovirus expression system at 1 uM by lantha screen kinase binding assay relative to control; procedure, shortened: as §1
[13] = biological target: T2, Phosphatidylinositol 4,5-bisphosphate 3-kinase catalytic subunit delta isoform (Homo sapiens); conditions: 1 uM
[14] = biological target: Tyrosine-protein kinase ABL1 (Homo sapiens) (UniProt P00519); test: Inhibition of recombinant human His-tagged ABL1 expressed in baculovirus expression system at 5 uM by lantha screen kinase binding assay relative to control; procedure, shortened: as §1
[15] = biological target: Dual specificity protein kinase CLK4 (Homo sapiens, UniProt Q9HAZ1); conditions: 5 uM
Chain of Dual specificity protein kinase CLK4 (Q9HAZ1 whole entry, looked up): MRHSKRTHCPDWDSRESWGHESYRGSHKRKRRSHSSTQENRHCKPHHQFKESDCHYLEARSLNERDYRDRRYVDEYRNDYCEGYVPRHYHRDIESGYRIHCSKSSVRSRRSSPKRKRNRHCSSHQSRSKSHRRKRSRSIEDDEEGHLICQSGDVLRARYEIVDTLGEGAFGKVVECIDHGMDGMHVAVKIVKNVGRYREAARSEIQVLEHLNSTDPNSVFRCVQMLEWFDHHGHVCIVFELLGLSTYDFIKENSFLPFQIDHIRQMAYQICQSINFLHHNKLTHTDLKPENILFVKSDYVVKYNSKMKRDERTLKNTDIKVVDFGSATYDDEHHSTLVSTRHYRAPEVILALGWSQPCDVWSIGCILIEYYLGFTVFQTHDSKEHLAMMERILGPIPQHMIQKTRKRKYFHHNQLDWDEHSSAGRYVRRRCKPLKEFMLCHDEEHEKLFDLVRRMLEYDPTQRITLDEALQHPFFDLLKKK

Chain of Phosphatidylinositol 4-phosphate 3-kinase C2 domain-containing subunit beta (Homo sapiens) (O00750 whole entry, the tested form may be a part, canonical isoform): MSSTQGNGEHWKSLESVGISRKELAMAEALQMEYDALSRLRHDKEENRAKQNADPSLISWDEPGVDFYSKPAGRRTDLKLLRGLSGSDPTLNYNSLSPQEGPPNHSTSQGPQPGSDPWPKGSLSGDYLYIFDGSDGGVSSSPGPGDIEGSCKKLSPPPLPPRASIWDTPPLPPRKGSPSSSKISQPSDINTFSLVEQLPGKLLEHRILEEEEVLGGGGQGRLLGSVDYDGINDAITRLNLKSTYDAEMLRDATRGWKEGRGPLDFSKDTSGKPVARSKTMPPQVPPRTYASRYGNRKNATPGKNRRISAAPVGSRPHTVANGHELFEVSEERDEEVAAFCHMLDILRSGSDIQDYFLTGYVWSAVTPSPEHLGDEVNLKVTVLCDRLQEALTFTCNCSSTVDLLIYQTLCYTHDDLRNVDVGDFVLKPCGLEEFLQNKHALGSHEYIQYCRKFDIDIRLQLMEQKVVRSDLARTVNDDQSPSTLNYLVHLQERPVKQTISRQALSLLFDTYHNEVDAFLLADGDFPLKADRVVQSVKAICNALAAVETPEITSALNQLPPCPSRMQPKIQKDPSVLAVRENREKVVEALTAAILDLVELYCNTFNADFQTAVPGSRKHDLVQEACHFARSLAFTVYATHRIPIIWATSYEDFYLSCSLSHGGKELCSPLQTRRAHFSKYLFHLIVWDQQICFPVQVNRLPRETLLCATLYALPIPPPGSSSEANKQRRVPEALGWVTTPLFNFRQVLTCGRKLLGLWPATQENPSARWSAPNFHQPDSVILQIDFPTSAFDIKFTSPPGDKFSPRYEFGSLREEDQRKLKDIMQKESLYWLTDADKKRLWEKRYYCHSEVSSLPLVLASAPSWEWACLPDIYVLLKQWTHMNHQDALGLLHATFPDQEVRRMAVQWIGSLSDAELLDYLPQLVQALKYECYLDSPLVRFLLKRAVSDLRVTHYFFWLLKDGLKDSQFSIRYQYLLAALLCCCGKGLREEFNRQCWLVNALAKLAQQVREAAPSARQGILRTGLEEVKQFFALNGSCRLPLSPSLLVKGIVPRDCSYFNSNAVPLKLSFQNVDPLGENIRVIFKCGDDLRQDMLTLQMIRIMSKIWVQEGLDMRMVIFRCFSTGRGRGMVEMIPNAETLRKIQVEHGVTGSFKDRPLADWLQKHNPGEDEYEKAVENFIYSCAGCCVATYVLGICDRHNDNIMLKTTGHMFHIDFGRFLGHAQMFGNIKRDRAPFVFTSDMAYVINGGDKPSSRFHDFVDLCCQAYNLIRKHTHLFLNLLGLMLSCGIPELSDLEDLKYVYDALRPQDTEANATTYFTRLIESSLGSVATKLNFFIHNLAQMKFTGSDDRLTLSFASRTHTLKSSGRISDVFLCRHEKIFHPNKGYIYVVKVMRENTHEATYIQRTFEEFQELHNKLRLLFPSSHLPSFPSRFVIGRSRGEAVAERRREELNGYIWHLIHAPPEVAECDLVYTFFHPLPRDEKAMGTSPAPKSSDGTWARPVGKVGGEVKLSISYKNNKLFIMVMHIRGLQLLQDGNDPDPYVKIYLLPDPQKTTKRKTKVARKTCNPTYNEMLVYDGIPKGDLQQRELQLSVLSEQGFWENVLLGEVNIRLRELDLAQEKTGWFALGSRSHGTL
Chain of Phosphatidylinositol 4,5-bisphosphate 3-kinase catalytic subunit alpha isoform (P42336 whole entry, canonical isoform): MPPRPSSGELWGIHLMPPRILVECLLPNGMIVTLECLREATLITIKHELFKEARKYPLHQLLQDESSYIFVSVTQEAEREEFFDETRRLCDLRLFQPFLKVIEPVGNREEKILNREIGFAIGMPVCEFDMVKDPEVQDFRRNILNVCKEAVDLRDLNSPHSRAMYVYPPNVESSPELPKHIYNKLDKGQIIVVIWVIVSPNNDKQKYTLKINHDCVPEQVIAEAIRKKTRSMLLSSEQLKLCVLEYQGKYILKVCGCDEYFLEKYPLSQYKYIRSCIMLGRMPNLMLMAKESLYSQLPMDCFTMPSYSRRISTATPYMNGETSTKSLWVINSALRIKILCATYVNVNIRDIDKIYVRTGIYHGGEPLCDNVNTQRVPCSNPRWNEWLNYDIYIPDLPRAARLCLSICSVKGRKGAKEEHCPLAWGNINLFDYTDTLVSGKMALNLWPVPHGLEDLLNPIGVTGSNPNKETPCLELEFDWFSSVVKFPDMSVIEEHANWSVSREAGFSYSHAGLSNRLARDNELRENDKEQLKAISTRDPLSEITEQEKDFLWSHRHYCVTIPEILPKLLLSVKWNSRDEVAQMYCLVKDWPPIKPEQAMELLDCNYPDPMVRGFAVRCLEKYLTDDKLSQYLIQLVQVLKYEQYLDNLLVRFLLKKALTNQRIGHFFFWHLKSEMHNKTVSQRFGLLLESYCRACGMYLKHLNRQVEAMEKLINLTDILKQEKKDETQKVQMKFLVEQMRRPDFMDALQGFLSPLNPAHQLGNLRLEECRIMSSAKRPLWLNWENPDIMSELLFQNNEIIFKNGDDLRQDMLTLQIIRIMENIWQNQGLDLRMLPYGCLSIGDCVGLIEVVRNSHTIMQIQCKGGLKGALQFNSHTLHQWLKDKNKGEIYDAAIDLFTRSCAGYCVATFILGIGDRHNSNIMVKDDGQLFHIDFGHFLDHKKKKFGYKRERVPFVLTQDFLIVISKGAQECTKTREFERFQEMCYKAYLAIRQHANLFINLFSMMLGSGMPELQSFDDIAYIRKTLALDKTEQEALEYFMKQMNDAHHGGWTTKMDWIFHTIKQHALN
Chain of Myosin light chain kinase 2, skeletal/cardiac muscle (Q9H1R3 whole entry): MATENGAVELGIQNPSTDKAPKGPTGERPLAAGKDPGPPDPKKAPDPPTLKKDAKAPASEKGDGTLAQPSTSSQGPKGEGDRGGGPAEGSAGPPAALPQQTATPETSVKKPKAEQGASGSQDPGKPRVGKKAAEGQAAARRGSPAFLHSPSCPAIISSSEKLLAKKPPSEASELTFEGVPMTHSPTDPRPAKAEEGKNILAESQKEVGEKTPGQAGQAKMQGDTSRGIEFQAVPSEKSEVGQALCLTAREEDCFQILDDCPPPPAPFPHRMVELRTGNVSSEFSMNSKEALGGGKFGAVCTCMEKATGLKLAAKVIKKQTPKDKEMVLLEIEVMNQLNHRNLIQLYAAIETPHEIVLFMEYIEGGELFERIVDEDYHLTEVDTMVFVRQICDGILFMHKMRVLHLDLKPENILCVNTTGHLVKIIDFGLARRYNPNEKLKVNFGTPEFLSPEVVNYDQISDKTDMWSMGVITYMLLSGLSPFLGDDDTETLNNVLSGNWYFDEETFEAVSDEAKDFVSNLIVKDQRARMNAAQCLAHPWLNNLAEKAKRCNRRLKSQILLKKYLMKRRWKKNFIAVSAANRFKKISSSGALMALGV

Row | inhibition [1] [%] | inhibition [2] [%] | inhibition [3] [%] | inhibition [4] [%] | inhibition [5] | inhibition [6] [%] | inhibition [7] [%] | inhibition [8] [%] | inhibition [9] [%] | IC50 [10] [nM] | inhibition [11] [%] | inhibition [12] [%] | inhibition [13] [%] | inhibition [14] [%] | inhibition [15] [%] | Structure (SMILES)
1 | 75 | 77 | 79 |  |  |  |  |  |  |  |  |  |  |  |  | O=C1OCC/C1=C\c1ccc2ncsc2c1
2 | 43 | 73 | 75 |  |  |  |  |  |  |  |  |  |  |  |  | CC1C/C(=C\c2ccc3c(c2)CCO3)C(=O)O1 (stereo not drawn)
3 |  |  |  | 89 | inactive | 1 | 93 | 62 | 100 | 2.3 | 80 | 33 | 97 |  |  | O=C1NC(=S)S/C1=C\c1ccc2ncccc2c1
4 |  |  |  |  |  |  | 93 | 56 | 98 | 2.3 |  |  | 90 | 6 | 98 | O=C1NC(=S)S/C1=C\c1ccc2ncsc2c1
